From ChEMBL document CHEMBL1129316, “Inhibitors of human immunodeficiency virus type 1 protease containing 2-aminobenzyl-substituted 4-amino-3-hydroxy-5-phenylpentanoic acid: synthesis, activity, and oral bioavailability” (J Med Chem, 1996)
In brackets after ≈: the same amount, converted by molar mass.

What was measured:
[1] = target: T1, Human immunodeficiency virus type 1 protease (Human immunodeficiency virus 1, UniProt Q72874); assay: Binding affinity against HIV-1 protease (HIV-1 PR); d indicates no activity at 3 uM
Procedure, shortened: (§1)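 Recombinant HIV-1 PR expressed in E. coli JM105 and purified to homogeneity. Enzyme incubated at 37 °C in 0.1 M MES, 0.37 M NaCl, 4 mM EDTA, pH 6.25, with 280 µM chromogenic nonapeptide substrate (pNph). Initial rates taken from the absorbance decrease at 298 nm. IC50 fitted, then Ki = (IC50 − Et/2)/(1 + S/Km). Mean of two determinations; DMSO ≤5%.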

MT4 = assay: Antiviral Activity against HIV-1, IIIB, in MT-4 Cells; d indicates no activity at 3 uM; assay type: functional, cell-based, Homo sapiens
Procedure, shortened: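 MT4 cells infected with HIV-1 IIIB; virus adsorbed at 1 × 10⁶ cells/mL, 37 °C, 1 h, then plated at 1 × 10⁵ cells/mL with compound added postadsorption. Inoculum set to kill 90% of cells in 5 days. Incubated 5 days; viability of infected and mock-infected cells by MTT, read spectrophotometrically. Medium with 10% FBS; DMSO ≤0.3%. Values given as mean ± SD, n in parentheses.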

[2] = Oral Bioavailability was measured as Maximal observed concentration (Cmax) value at dose 125 mg/kg;b = No compound detectable in blood above the detection limit of 0.1 uM; assay type: ADME, organism-based; parameters: dose 125 mg/kg, route oral; conditions: in vivo
Procedure, shortened: (§2)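 Female Balb/c mice, fasted 24 h before and during the study, water ad libitum. Dosed by oral gavage at 125 mg/kg in a liquid formulation. Heparinized whole blood sampled at various times, methanol-extracted, cleaned on sulfobenzyl SPE, then RP-C18 HPLC with UV at 200 nm against an internal standard. Cmax taken as observed; AUC calculated. Detection limit 0.1 µM.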

[3] = Oral Bioavailability was measured as area-under-curve(AUC) value at dose 125 mg/kg; b = No compound detectable in blood above the detection limit of 0.1 uM; assay type: ADME, organism-based; conditions: in vivo; procedure, shortened: as §2
[4] = tested on: Human immunodeficiency virus 1; assay: Antiviral activity against HIV-1, IIIB, in MT-4 Cells; assay type: functional, organism-based; conditions: Human immunodeficiency virus 1, MT4
Procedure, shortened: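 HIV-1 strain IIIB-induced cytopathic effect in HTLV-I-transformed MT4 cells. Virus adsorbed to cells at 1 × 10⁶ cells/mL, 37 °C, 1 h. Compounds added postadsorption, final 1 × 10⁵ cells/mL. Inoculum set to kill 90% of cells in 5 days. Mock-infected and compound-only controls run. DMSO ≤0.3%, medium with 10% FBS. Viability read by MTT after 5 days. Mean of repeat determinations.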

[5] = Solubility (phosphate-buffered saline, pH =7.4); assay type: physicochemical; conditions: read-out: S
Procedure, shortened: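 About 1 mg of lyophilized amorphous inhibitor in 1 mL PBS (pH 7.4), vortexed 1 min and sonicated 30 min at 37 °C. Filtered, then centrifuged at 100 000 rpm for 30 min. Supernatant run on RP-C18 HPLC (10 mM NH4OAc/CH3CN 50/50, UV 210 nm) and quantified by external standard. Minimum detectable 0.1 µg/mL.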

[6] = Oral Bioavailability was measured as area-under-curve(AUC) value at dose 125 mg/kg; b denotes No compound detectable in blood above the detection limit of 0.1 uM; assay type: ADME, organism-based; conditions: in vivo; procedure, shortened: as §2
[7] = Oral Bioavailability was measured as Maximal observed concentration (Cmax) value at dose 125 mg/kg; b denotes No compound detectable in blood above the detection limit of 0.1 uM; assay type: ADME, organism-based; parameters: dose 125 mg/kg, route oral; conditions: in vivo; procedure, shortened: as §2
[8] = target: T1, Human immunodeficiency virus type 1 protease; assay: Binding affinity against HIV-1 protease; procedure, shortened: as §1
[9] = Oral Bioavailability was measured as Maximal observed concentration (Cmax) value at dose 125 mg/kg; b = No compound detectable in blood above the detection limit of 0.1 uM; assay type: ADME, organism-based; parameters: dose 125 mg/kg, route oral; conditions: in vivo; procedure, shortened: as §2
[10] = Oral Bioavailability was measured as area-under-curve(AUC) value at dose 125 mg/kg;b = No compound detectable in blood above the detection limit of 0.1 uM; assay type: ADME, organism-based; conditions: in vivo; procedure, shortened: as §2

| Ki [1] | SMILES | IC50 (MT4) | Cmax [2] | AUC [3] | IC50 [4] [nM] | solubility [5] [µM] | AUC [6] | Cmax [7] | Ki [8] [nM] | Cmax [9] | AUC [10] |
| --- | --- | --- | --- | --- | --- | --- | --- | --- | --- | --- | --- |
| No activity | COc1ccc(CN[C@@H](C(=O)N[C@H](CO)c2ccccc2)[C@H](O)[C@H](Cc2ccccc2)NC(=O)OC(C)(C)C)cc1 | No activity | – | – | – | – | – | – | – | – | – |
| – | CC(C)(C)[C@H](NC(=O)OCc1ccccc1)C(=O)N[C@@H](Cc1ccccc1)[C@@H](O)[C@@H](NCc1ccc(CNC(=O)OCc2ccccc2)cc1)C(=O)N[C@H]1c2ccccc2C[C@H]1O | – | No compound detectable | No compound detectable | 142 | < 1 | – | – | – | – | – |
| – | CC(C)(C)[C@H](NC(=O)OCc1ccccc1)C(=O)N[C@@H](Cc1ccccc1)[C@@H](O)[C@@H](NCc1ccc(CNC(=O)CCc2nc3ccccc3[nH]2)cc1)C(=O)N[C@@H]1c2ccccc2C[C@H]1O | – | – | – | 161 | < 1 | No compound detectable | No compound detectable | 4.1 | – | – |
| – | COc1ccc(CN[C@@H](C(=O)N[C@H]2c3ccccc3C[C@H]2O)[C@H](O)[C@H](Cc2ccccc2)NC(=O)[C@@H](NC(=O)CCc2nc3ccccc3[nH]2)C(C)(C)C)cc1 | – | – | No compound detectable | 98 | 12.2 (≈ 9.28 µg/mL) | – | – | 9.4 | No compound detectable | – |
| – | COc1ccc(CN[C@@H](C(=O)NC2c3ccccc3C[C@H]2O)[C@H](O)[C@H](Cc2ccccc2)NC(=O)[C@@H](NC(=O)/C=C/c2ccc(OC)c(O)c2)C(C)(C)C)cc1 (stereo not given in full) | – | No compound detectable | – | 125 | – | – | – | 5.8 | – | No compound detectable |
| – | CC(C)(C)[C@H](NC(=O)OCc1ccccc1)C(=O)N[C@@H](Cc1ccccc1)[C@@H](O)[C@@H](NCc1ccc(CNC(=O)Nc2ccccc2)cc1)C(=O)N[C@H]1c2ccccc2C[C@H]1O | – | – | – | 175 | < 1 | – | – | 3.3 | No compound detectable | No compound detectable |
| – | CC(C)(C)[C@H](NC(=O)OCc1ccccc1)C(=O)N[C@@H](Cc1ccccc1)[C@@H](O)[C@@H](NCc1ccc(OCCN2CCOCC2)cc1)C(=O)N[C@H]1c2ccccc2C[C@H]1O | – | – | No compound detectable | 47 | 14.5 (≈ 11.9 µg/mL) | – | – | 9.5 | No compound detectable | – |
